Eight molecules from ChEMBL document CHEMBL1821590, “Novel dihydropyrimidines and its pyrazole derivatives: synthesis and pharmacological screening” (Eur J Med Chem, 2011) can be followed below.

Common to all, as to format: functional
Test [1] can be described thus: Antiinflammatory activity assessed as inhibition of albumin denaturation at 100 ug/ml by UV-visible spectrophotometry. In outline: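 Compounds dissolved in minimal DMF, diluted in PBS pH 7.4 (final DMF <2.5%). 1 mL test solution (100 µg/mL) plus 1 mL 1% albumin in PBS, 15 min at 27 ± 1 °C, then heated 10 min at 60 ± 1 °C. After cooling, turbidity read at 660 nm. % inhibition = [(Vt/Vc) − 1] × 100 against a no-drug control. Triplicate, averaged. Diclofenac standard.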

The subject of test [2] is Metaphire posthuma. Description: Anthelmintic activity against Pheretima posthuma assessed as time taken for complete parasite paralysis at 0.2% w/v. In outline: (§1)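 Earthworms (Pheretima posthuma) exposed to test solutions at 0.1, 0.2 and 0.5% w/v; time in minutes to complete paralysis (worms motionless) recorded. Albendazole as standard. Mean of three determinations ± S.D.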

Test [3] has as its system Metaphire posthuma. Description: Anthelmintic activity against Pheretima posthuma assessed as time taken for parasite death at 0.2% w/v. In outline: (§2)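 Earthworms (Pheretima posthuma, spelled Perituma posthuma in text) exposed to test compounds at 0.1, 0.2 and 0.5% w/v. Albendazole served as standard, with an untreated control. Paralysis was recorded as the time until worms became motionless, then time to death was recorded, in minutes. Each value is the mean of three determinations with S.D.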

Test [4] relates to Metaphire posthuma. Description: Anthelmintic activity against Pheretima posthuma assessed as time taken for complete parasite paralysis at 0.1% w/v. In outline: as §1
Test [5] has as its system Metaphire posthuma. Description: Anthelmintic activity against Pheretima posthuma assessed as time taken for parasite death at 0.5% w/v. In outline:
as §2

Test [6] deals with Metaphire posthuma. The experiment in a line: Anthelmintic activity against Pheretima posthuma assessed as time taken for complete parasite paralysis at 0.5% w/v. In outline:
as §1

The test system of test [7] is Metaphire posthuma. The experiment in a line: Anthelmintic activity against Pheretima posthuma assessed as time taken for parasite death at 0.1% w/v. In outline:
as §2

In test [8] the test system is Aspergillus niger. Description: Antimicrobial activity against Aspergillus niger at 50 ug/ml by paper disc method. Conditions: read-out: IZ. In outline:
(§3)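 Paper disc method against A. niger and C. albicans, with compounds at 25, 50 and 100 µg/mL. Amphotericin-B as standard.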

For test [9], the system named is Candida albicans. The experiment in a line: Antimicrobial activity against Candida albicans at 50 ug/ml by paper disc method. Conditions: read-out: IZ. In outline: as §3
Test [10] has as its system Candida albicans. Description: Antimicrobial activity against Candida albicans at 25 ug/ml by paper disc method. Conditions: read-out: IZ. In outline: as §3
Test [11] deals with Aspergillus niger. Description: Antimicrobial activity against Aspergillus niger at 25 ug/ml by paper disc method. Conditions: read-out: IZ. In outline:
as §3

Test [12] concerns Aspergillus niger. Description: Antimicrobial activity against Aspergillus niger at 100 ug/ml by paper disc method. Conditions: read-out: IZ. In outline: as §3
Test [13] has as its system Candida albicans. Description: Antimicrobial activity against Candida albicans at 100 ug/ml by paper disc method. The note with it: read-out: IZ. In outline:
as §3

The subject of test [14] is Bacillus subtilis. The experiment in a line: Antimicrobial activity against Bacillus subtilis at 25 ug/ml by agar plate diffusion technique. Conditions: read-out: IZ. In outline: (§4)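 Agar plate diffusion against E. coli, P. aeruginosa, S. aureus and B. subtilis, with compounds at 25, 50 and 100 µg/mL. Streptomycin as standard.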
The test system of test [15] is Bacillus subtilis. The experiment in a line: Antimicrobial activity against Bacillus subtilis at 50 ug/ml by agar plate diffusion technique. The note with it: read-out: IZ. In outline:
as §4

Test [16] can be described thus: Antioxidant activity assessed as potassium ferricyanide ion reducing power after 20 mins. In outline: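 Oyaizu method. Samples or ascorbic acid in DMF (12.5–100 µg/mL) mixed with 0.2 M phosphate buffer pH 6.6 and 1% potassium ferricyanide, 20 min at 50 °C. 10% TCA added, centrifuged. Supernatant mixed with water and 0.1% FeCl3, read at 700 nm. % = [(Vt/Vc) − 1] × 100. IC50 derived.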

Test [17] has as its system Pseudomonas aeruginosa. The experiment in a line: Antimicrobial activity against Pseudomonas aeruginosa at 25 ug/ml by agar plate diffusion technique. Conditions: read-out: IZ. In outline:
as §4

Test [18] in a line: Antioxidant activity assessed as inhibition of lipid peroxidation using egg lecithin liposomes incubated for 1 hr. In outline: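 Egg lecithin (3 mg/mL, phosphate buffer pH 7.4) sonicated 10 min to form liposomes. Sample or ascorbic acid (12.5–100 µg/mL) added. Peroxidation induced with FeCl3 and L-ascorbic acid, 1 h at 37 °C. Stopped with HCl/TCA/TBA/BHA, boiled 15 min, centrifuged, supernatant read at 532 nm. Triplicate. % inhibition vs control. IC50 derived.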

Test [19] deals with Pseudomonas aeruginosa. The experiment in a line: Antimicrobial activity against Pseudomonas aeruginosa at 50 ug/ml by agar plate diffusion technique. The note with it: read-out: IZ. In outline:
as §4

The test system of test [20] is Escherichia coli. The experiment in a line: Antimicrobial activity against Escherichia coli at 25 ug/ml by agar plate diffusion technique. Conditions: read-out: IZ. In outline:
as §4

Test [21] has as its system Bacillus subtilis. The experiment in a line: Antimicrobial activity against Bacillus subtilis at 100 ug/ml by agar plate diffusion technique. The note with it: read-out: IZ. In outline:
as §4

Test [22] concerns Pseudomonas aeruginosa. The experiment in a line: Antimicrobial activity against Pseudomonas aeruginosa at 100 ug/ml by agar plate diffusion technique. The note with it: read-out: IZ. In outline: as §4
The test system of test [23] is Escherichia coli. Description: Antimicrobial activity against Escherichia coli at 100 ug/ml by agar plate diffusion technique. Conditions: read-out: IZ. In outline: as §4
The nature of test [24]: Antioxidant activity assessed as nitric oxide radical scavenging activity after 150 mins. In outline: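 10 mM sodium nitroprusside (4 mL), PBS pH 7.4 (1 mL) and sample or ascorbic acid in DMSO (1 mL, 12.5–100 µg/mL), incubated 150 min at 25 °C. Nitrite detected with sulphanilic acid (5 min) then naphthylethylenediamine (30 min, diffused light). Read at […]. Triplicate. % inhibition = [1 − (Vt/Vc)] × 100. IC50 derived from it.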

Test [25] in a line: Antioxidant activity assessed as hydrogen peroxide scavenging activity after 10 mins. In outline: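 H2O2 (20 mM) in PBS pH 7.4. 1 mL of sample or ascorbic acid in methanol (12.5–100 µg/mL) added to 2 mL H2O2 solution. A230 read after 10 min. % inhibition = [1 − (Vt/Vc)] × 100. Triplicate, averaged. IC50 derived from % inhibition across concentrations.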
For test [26], the system named is Escherichia coli. Description: Antimicrobial activity against Escherichia coli at 50 ug/ml by agar plate diffusion technique. Conditions: read-out: IZ. In outline: as §4

As a reminder, the inhibition is how much of the control response was suppressed. Usually IC50 stands for the concentration that inhibits the measured activity by half.

Converted amounts (≈) assume the structure as drawn.

On to `O=C(O)Cc1ccccc1Nc1c(Cl)cccc1Cl`, for which the inhibition in test [1] turned out to be 83.3%.
Take `CCCSc1ccc2[nH]c(NC(=O)OC)nc2c1` [ALBENDAZOLE]: the Time in test [2] amounted to 35.58 min; in [3] it was 55.25 min; in [4] it was 50.38 min; in [5], 53.34 min; in [6], 30.57 min; in test [7] it was 60.36 min.
In the case of `C[C@@H]1[C@H](O)[C@@H](C)/C=C/C=C/C=C/C=C/C=C/C=C/C=C/[C@H](O[C@@H]2O[C@H](C)[C@@H](O)[C@H](N)[C@@H]2O)C[C@@H]2O[C@](O)(C[C@@H](O)C[C@@H](O)[C@H](O)CC[C@@H](O)C[C@@H](O)CC(=O)O[C@H]1C)C[C@H](O)[C@H]2C(=O)O` [AMPHOTERICIN B], the zone of inhibition at 50 µg/mL in test [8] is 17.1 mm; in [9] it was 15.3 mm. The zone of inhibition at 25 µg/mL in test [10] is 12.9 mm; in test [11] it was 14.9 mm. In addition, the values for the zone of inhibition at 100 µg/mL in test [12] and in test [13] were 26.1 mm and 23.1 mm, respectively.
As to `CN(C)c1ccc(-c2nc(NN)n(C)c(=O)c2C#N)cc1`, the zone of inhibition at 50 µg/mL was determined as 9.48 mm in [8]; 10.5 mm in test [15]; 9 mm in [9]; 6.27 mm in [19]; 7.82 mm in [26]. Moreover, the zone of inhibition at 25 µg/mL in test [14] was 8.1 mm; in [10], 9.14 mm; in test [17], 5.78 mm; in test [20], 5.74 mm; in test [11], 7.14 mm. In addition, the half-maximal inhibitory concentration (IC50) in [16] was 81 µg/mL (≈ 285 µM); in [18], 63 µg/mL (≈ 222 µM); in [24], 69 µg/mL (≈ 243 µM); in test [25], 66 µg/mL (≈ 232 µM). In addition, the Time in [2] amounted to 26.35 min; in test [3], 46.44 min; in [4], 28.25 min; in [5], 43.34 min; in test [6] it was 25.64 min; in test [7], 54.22 min. The zone of inhibition at 100 µg/mL was determined as 14.5 mm in test [21]; 15.8 mm in test [12]; 8.83 mm in [22]; 8.28 mm in test [23]; 15.3 mm in test [13]. For the same molecule, the inhibition in test [1] came to 12.6%.
As to `O=C1O[C@H]([C@@H](O)CO)C(O)=C1O` [ASCORBIC ACID], the concentration for half-maximal inhibition (IC50) in test [16] stood at 31 µg/mL (≈ 176 µM); in [18] it was 26 µg/mL (≈ 148 µM); in test [24] it was 47 µg/mL (≈ 267 µM); in [25], 33 µg/mL (≈ 187 µM).
For the molecule `Cn1c(NN)nc(-c2cccc(O)c2O)c(C#N)c1=O`, the zone of inhibition at 50 µg/mL in test [8] was 8.44 mm; in test [15] it was 14.5 mm; in test [9] it was 13.8 mm; in [19] it was 10.1 mm; in [26], 8.16 mm. In addition, the zone of inhibition at 25 µg/mL in [14] amounted to 11.5 mm; in test [10], 9.35 mm; in [17], 8.1 mm; in test [20] it was 8.72 mm; in [11] it was 7.06 mm. The concentration for half-maximal inhibition (IC50) in [16] worked out at 34 µg/mL (≈ 124 µM); in test [18], 31 µg/mL (≈ 113 µM); in test [24], 44 µg/mL (≈ 161 µM); in test [25], 29 µg/mL (≈ 106 µM). The Time was 48.56 min in test [2]; 63.98 min in test [3]; 52.22 min in test [4]; 60.27 min in test [5]; 45.65 min in [6]; 66.22 min in test [7]. In addition, the zone of inhibition at 100 µg/mL in test [21] is 22.1 mm; in test [12], 15 mm; in [22] it was 12.9 mm; in [23], 10.2 mm; in test [13], 18.7 mm. In [1], the inhibition stood at 28.8%.
`COc1ccc(-c2nc(NN)n(C)c(=O)c2C#N)cc1`: the zone of inhibition at 50 µg/mL in test [8] is 10 mm; in test [15], 10.3 mm; in [9], 10.7 mm; in test [19], 6.96 mm; in test [26], 7.71 mm. The zone of inhibition at 25 µg/mL in test [14] was determined as 9.26 mm; in test [10] it was 8.14 mm; in [17], 5 mm; in test [20], 6.28 mm; in test [11], 8.32 mm. Moreover, the IC50 in [16] was 41 µg/mL (≈ 151 µM); in test [18] it was 39 µg/mL (≈ 144 µM); in [24], 56 µg/mL (≈ 206 µM); in test [25], 32 µg/mL (≈ 118 µM). Moreover, the Time in test [2] amounted to 45.23 min; in test [3], 60.22 min; in test [4], 47.23 min; in [5], 57.45 min; in test [6], 42.6 min; in test [7], 62.32 min. Further, the zone of inhibition at 100 µg/mL in test [21] was 13.6 mm; in test [12] it was 17 mm; in [22] it was 7.21 mm; in test [23], 7.49 mm; in test [13], 15.8 mm. In addition, the inhibition in test [1] came out at 20.6%.
On to `COc1cccc(-c2nc(SC)n(C)c(=O)c2C#N)c1OC`, for which the zone of inhibition at 50 µg/mL in test [8] was 12 mm; in test [15], 14.4 mm; in test [9], 13 mm; in test [19], 8.25 mm. In addition, the zone of inhibition at 25 µg/mL in test [14] was 10.4 mm; in test [10], 10.5 mm; in test [17], 5.86 mm; in test [11], 9.25 mm. Besides, the concentration for half-maximal inhibition (IC50) amounted to 54 µg/mL (≈ 170 µM) in test [16], 48 µg/mL (≈ 151 µM) in [18], 67 µg/mL (≈ 211 µM) in test [24] and 43 µg/mL (≈ 135 µM) in test [25]. Moreover, the Time in test [2] was determined as 57.18 min; in test [3], 60.44 min; in [4], 75.54 min; in [5] it was 56.08 min; in [6], 41.47 min; in test [7], 83.02 min. The zone of inhibition at 100 µg/mL was determined as 20.3 mm in test [21], 19.7 mm in [12], 9.93 mm in [22] and 19.5 mm in test [13]. Further, the inhibition in test [1] amounted to 38.2%.
